Data published in ChEMBL document CHEMBL4118164, “Discovery of (E)-1-amino-4-phenylbut-3-en-2-ol derivatives as novel neuraminidase inhibitors” (Bioorg Med Chem Lett, 2018).

Each compound was assayed against Neuraminidase (Influenza A virus, UniProt B4URF0) (assay: Inhibition of Influenza A H1N1 virus neuraminidase activity preincubated for 2 mins followed by MUNANA substrate addition measured after 30 mins by […]).
Summary of the method: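 Test compounds were dissolved in DMSO as stock solutions and diluted with assay buffer to four concentrations, spaced tenfold apart. Neuraminidase inhibition was measured with a commercial neuraminidase-inhibitor screening kit using a fluorescent read-out. IC50 values are means of three or more experiments.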

Sequence of Neuraminidase (B4URF0 whole entry): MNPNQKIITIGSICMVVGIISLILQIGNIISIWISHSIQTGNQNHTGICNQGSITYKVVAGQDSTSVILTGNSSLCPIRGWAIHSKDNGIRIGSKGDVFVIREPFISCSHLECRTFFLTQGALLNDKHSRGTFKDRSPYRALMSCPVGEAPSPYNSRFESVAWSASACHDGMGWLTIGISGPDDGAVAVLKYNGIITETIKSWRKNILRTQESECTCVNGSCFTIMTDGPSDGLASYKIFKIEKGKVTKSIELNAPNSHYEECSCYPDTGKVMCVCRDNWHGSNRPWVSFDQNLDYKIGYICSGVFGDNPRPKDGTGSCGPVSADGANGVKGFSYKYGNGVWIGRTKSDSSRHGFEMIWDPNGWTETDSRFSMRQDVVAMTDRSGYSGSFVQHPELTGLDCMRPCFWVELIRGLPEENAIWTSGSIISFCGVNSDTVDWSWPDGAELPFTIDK

Point of comparison: `Cc1ccc(CN(Cc2ccc(C)cc2)CC(O)/C=C/c2ccccc2)cc1` (stereo unspecified), IC50 50.7 µM. Against it:
- NCC(O)c1ccccc1 (stereo unspecified) — 17-fold higher, 870 µM
- NCC(O)/C=C/c1ccccc1 (stereo unspecified) [listing 1 of 2 here] — 4.2-fold higher, 214 µM
- CC(C)(C)OC(=O)/N=C(\NCC(O)/C=C/c1ccccc1)NC(=O)OC(C)(C)C (stereo unspecified) — 2-fold higher, 103 µM
- NCC(O)c1ccsc1 (stereo unspecified) — 180-fold higher, 8900 µM
- O=S(=O)(NCC(O)/C=C/c1ccccc1)c1ccccc1 (stereo unspecified) — 6.7-fold lower, 7.6 µM
- COc1cccc(S(=O)(=O)NCC(O)/C=C/c2ccccc2)c1 (stereo unspecified) — 7-fold lower, 7.2 µM
- COc1ccccc1S(=O)(=O)NCC(O)/C=C/c1ccccc1 (stereo unspecified) — 6.3-fold lower, 8 µM
- COc1ccc(S(=O)(=O)NCC(O)/C=C/c2ccccc2)cc1 (stereo unspecified) — 7.9-fold lower, 6.4 µM
- COc1ccccc1C(O)CN (stereo unspecified) — 100-fold higher, 5200 µM
- OC(/C=C/c1ccccc1)CN(Cc1ccccc1)Cc1ccccc1 (stereo unspecified) — within 1.5-fold, 41.5 µM
- COC(=O)c1ccc(C(=O)NCC(/C=C/c2ccccc2)OC(=O)c2ccc(C(=O)OC)cc2)cc1 (stereo unspecified) — within 1.5-fold, 40.5 µM
- COc1cccc(C(O)CN)c1 (stereo unspecified) — 120-fold higher, 6100 µM
- O=S(=O)(NCC(O)/C=C/c1ccccc1)c1ccc(OCc2ccccc2)cc1 (stereo unspecified) — 4.6-fold lower, 11.1 µM
- N#Cc1ccc(CN(Cc2ccc(C#N)cc2)CC(O)/C=C/c2ccccc2)cc1 (stereo unspecified) — within 1.5-fold, 49.8 µM
- COC(=O)c1ccc(S(=O)(=O)NCC(O)/C=C/c2ccccc2)cc1 (stereo unspecified) — 3.8-fold lower, 13.3 µM
- NCC(O)/C=C/c1ccccc1 (stereo unspecified) [listing 2 of 2 here] — 4.1-fold higher, 207 µM
- N#Cc1ccc(S(=O)(=O)NCC(O)/C=C/c2ccccc2)cc1 (stereo unspecified) — 4.4-fold lower, 11.4 µM
- O=S(=O)(NCC(O)/C=C/c1ccccc1)c1ccc(Br)cc1 (stereo unspecified) — 5.4-fold lower, 9.4 µM
- Cc1ccc(C(=O)NCC(/C=C/c2ccccc2)OC(=O)c2ccc(C)cc2)cc1 (stereo unspecified) — within 1.5-fold, 61.5 µM
- Cc1ccc(S(=O)(=O)NCC(O)/C=C/c2ccccc2)cc1 (stereo unspecified) — 6.7-fold lower, 7.6 µM
- N#Cc1ccc(C(=O)NCC(/C=C/c2ccccc2)OC(=O)c2ccc(C#N)cc2)cc1 (stereo unspecified) — 1.5-fold lower, 33 µM
- CC(C)(C)OC(=O)NCC(O)/C=C/c1ccccc1 (stereo unspecified) — 2.1-fold higher, 106 µM
- O=S(=O)(NCC(O)/C=C/c1ccccc1)c1ccc(F)cc1 (stereo unspecified) — 6.4-fold lower, 7.9 µM
- O=S(=O)(NCC(O)/C=C/c1ccccc1)c1ccc(Cl)cc1 (stereo unspecified) — 5.5-fold lower, 9.2 µM
- OC(/C=C/c1ccccc1)CN(Cc1ccc(C(F)(F)F)cc1)Cc1ccc(C(F)(F)F)cc1 (stereo unspecified) — 1.5-fold lower, 32.8 µM
